Assay [1] is filed under the species Rattus norvegicus. As to the kind of experiment: Inhibition of rat heart cAMP phosphodiesterase.
For assay [2], the target named is T1, Phosphodiesterase 3 (Homo sapiens, UniProt Q14432+Q13370). Put plainly: In vitro inhibition of cyclic AMP phosphodiesterase from human platelets.
The species entered for a further assay is Homo sapiens. As to the kind of experiment: Inhibition of ADP-induced platelet aggregation. Type of assay: functional. The method, boiled down: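 Human citrated PRP (200g, 15 min, room temperature), aspirin-free donors. Compound in DMF or Me2SO preincubated 5 min with stirred PRP at 37 °C. Aggregation induced by 5 μM ADP, followed turbidimetrically. Repeated at least twice with different donors; IC50 graphical.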

The target of assay [3] is T1, Phosphodiesterase 3. As to the kind of experiment: Inhibition of human platelet cAMP phosphodiesterase at 10e-4 M.
The species entered for assay [4] is Rattus norvegicus. Put plainly: Inhibition of rat heart cAMP phosphodiesterase (weak partial inhibition).

Bounds are passed on as bounds.

By IC25 is commonly meant the concentration needed for an effect of 25%. The low end stands for an effect from little substance, the high end for a need for much substance. The IC50 is the point on the concentration scale where inhibition reaches its midpoint. Read a high IC50 as lower potency. For the molecule `CN(C(=O)CCCOc1ccc2[nH]c(=O)oc(=O)c2c1)C1CCCCC1`, the IC25 in the assay listed under Rattus norvegicus [1] was over 30 µM. Also, the IC50 on Phosphodiesterase 3 [2] was 4.4 µM.
Molecule `CN(C(=O)CCCOc1ccc2c(c1)CNC(=O)N2)C1CCCCC1` had an IC25 in the assay listed under Rattus norvegicus [1] of 0.88 µM. Moreover, on Phosphodiesterase 3 [2], the IC50 amounted to 1.3 µM.
As to `COc1ccc2c(c1)CN1CC(=O)NC1=N2`, the IC50 in the assay filed under Homo sapiens was 4 µM; on Phosphodiesterase 3 [2], 1.5 µM.
In turn, `CN(C(=O)CCCOc1ccc2c(c1)C(=O)NCC(=O)N2)C1CCCCC1` gave an IC25 in the assay filed under Rattus norvegicus [1] of 50 µM. Besides, the IC50 at Phosphodiesterase 3 [2] came out at 3.6 µM.
In the case of `CN(C(=O)CCCOc1ccc2[nH]c(=O)ccc2c1)C1CCCCC1` [CILOSTAMIDE], 1.9 µM corresponded to half-maximal inhibition in the assay listed under Homo sapiens (IC50). Besides, it took 0.7 µM to reach the 25% level in the assay filed under Rattus norvegicus [1] (IC25).
`CN(C(=O)CCCOc1ccc2c(c1)COC(=O)N2)C1CCCCC1` displayed an IC25 in the assay filed under Rattus norvegicus [1] of 1 µM. The molecule further showed an IC50 against Phosphodiesterase 3 [2] of 1.15 µM.
In turn, `COc1ccc2c(c1)CNC(=O)N2` showed a half-inhibitory concentration (IC50) against Phosphodiesterase 3 [3] of 35 µM.
Turning to `CCCCCCOc1ccc2c(c1)CN1CC(=O)NC1=N2`, the figures for the IC50 in the assay filed under Homo sapiens and against Phosphodiesterase 3 [2] were 62 µM and 0.29 µM, respectively. Besides, in the assay filed under Rattus norvegicus [1], the 25% effect concentration (IC25) worked out at 0.32 µM.
In the assay listed under Rattus norvegicus [1], `CN(C(=O)CCCOc1ccc2c(c1)OCC(=O)N2)C1CCCCC1` gave a concentration for an effect of 25% (IC25) of 1.3 µM. This molecule also yielded an IC50 against Phosphodiesterase 3 [2] of 3.4 µM.
For the molecule `COc1ccc2c(c1)COC(=O)N2`, the half-maximal inhibitory concentration (IC50) against Phosphodiesterase 3 [2] was 100 µM.
Consider `CN(C(=O)CCCOc1ccc2c(c1)CN1CC(=O)NC1=N2)C1CCCCC1` [LIXAZINONE], for which the IC50 in the assay listed under Homo sapiens worked out at 0.11 µM; against Phosphodiesterase 3 [2] it was 0.01 µM. The same molecule yielded a 25% effect concentration (IC25) in the assay filed under Rattus norvegicus [1] of 0.6 µM.
In the assay listed under Rattus norvegicus [1], `CN(C(=O)CCCOc1ccc2c(c1)CCC(=O)N2)C1CCCCC1` gave an IC25 of 1.5 µM. The IC50 against Phosphodiesterase 3 [2] was determined as 1.35 µM.
`CN(C(=O)CCCOc1ccc2c(c1)CSC(=O)N2)C1CCCCC1` showed an IC25 in the assay listed under Rattus norvegicus [1] of 0.38 µM. Also, the IC50 on Phosphodiesterase 3 [2] came to 0.19 µM.
Regarding `COc1ccc2nc(O)sc2c1`, at Phosphodiesterase 3 [2], the IC50 was determined as 21 µM.
Consider `CN(C(=O)CCCOc1ccc2c(c1)SCC(=O)N2)C1CCCCC1`, for which, in the assay filed under Rattus norvegicus [1], the IC25 was 1.4 µM. The molecule further registered a half-inhibitory concentration (IC50) on Phosphodiesterase 3 [2] of 1.8 µM.
In turn, `CN(C(=O)CCCOc1ccc2[nH]c(=O)[nH]c(=O)c2c1)C1CCCCC1` gave an IC25 in the assay listed under Rattus norvegicus [1] of 1.3 µM. This molecule also yielded a half-maximal inhibitory concentration (IC50) on Phosphodiesterase 3 [2] of 1.15 µM.
In the assay listed under Rattus norvegicus [1], `CN(C(=O)CCCOc1ccc2nc(O)sc2c1)C1CCCCC1` displayed an IC25 of over 10 µM. This molecule returned a 50% inhibitory concentration (IC50) on Phosphodiesterase 3 [2] of 10 µM.
The molecule `COc1ccc2c(c1)CSC(=O)N2` gave an IC50 against Phosphodiesterase 3 [2] of 13 µM.
In turn, `O=C1CN2Cc3c(ccc(Cl)c3Cl)N=C2N1` [ANAGRELIDE] returned a half-inhibitory concentration (IC50) in the assay listed under Homo sapiens of 2.6 µM. The IC25 in the assay filed under Rattus norvegicus [4] is over 100 µM.

These data come from ChEMBL document CHEMBL1123669 (J Med Chem, 1987).
